Legend:
Syrian golden hamster = experiment: Inhibition of cholesterol synthesis in golden syrian hamster assessed as reduction of [14C]-cholesterol level at 10 mg/kg, po followed by 2 hrs after treated with 80 uCi, ip of [14C]-sodium acetate measured after 4 hrs by liquid scintillation counting relative to control; format: functional; details: Mesocricetus auratus
How it was run: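 Hamsters dosed po at 10 mg/kg at t = 0 h. Intraperitoneal 14C sodium acetate at t = 2 h, blood drawn at t = 4 h for 14C cholesterol. Percent inhibition vs untreated controls, n = 8/group.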

OATP1A1 = molecular target: T1, OATP1A1 (Rattus norvegicus, UniProt P46720); experiment: Drug uptake by rat hepatic OATP1A1 transporters expressed in CHO cells at 1 uM relative to wild type CHO cells; format: ADME, cell-based; details: CHO cells expressing rat OATP1A1, read-out: FC
T1 sequence (P46720 whole entry): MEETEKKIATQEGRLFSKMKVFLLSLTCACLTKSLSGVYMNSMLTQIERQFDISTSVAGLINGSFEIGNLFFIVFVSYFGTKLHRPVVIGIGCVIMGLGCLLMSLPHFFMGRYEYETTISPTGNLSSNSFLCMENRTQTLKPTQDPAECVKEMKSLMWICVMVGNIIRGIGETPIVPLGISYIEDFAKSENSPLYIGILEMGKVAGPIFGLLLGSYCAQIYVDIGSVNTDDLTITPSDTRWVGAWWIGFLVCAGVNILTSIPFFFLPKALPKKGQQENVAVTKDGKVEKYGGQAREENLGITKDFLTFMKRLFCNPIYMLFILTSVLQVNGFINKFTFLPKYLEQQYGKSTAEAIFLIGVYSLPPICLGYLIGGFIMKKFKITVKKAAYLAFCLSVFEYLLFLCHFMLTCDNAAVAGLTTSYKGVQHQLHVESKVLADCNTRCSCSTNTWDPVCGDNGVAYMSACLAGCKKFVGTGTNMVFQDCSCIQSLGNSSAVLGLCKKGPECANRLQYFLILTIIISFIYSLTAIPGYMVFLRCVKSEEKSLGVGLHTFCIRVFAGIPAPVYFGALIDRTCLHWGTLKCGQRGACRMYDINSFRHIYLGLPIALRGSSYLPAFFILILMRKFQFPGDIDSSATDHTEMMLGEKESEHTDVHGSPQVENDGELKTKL
How it was run: (§1)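 Individual hepatic OATP transporters were over-expressed in CHO or HEK293 cells: rat rOatp1a1, rOatp1a4 and rOatp1b2, and human hOATP1B1, hOATP1B3 and hOATP2B1. Substrate uptake is expressed as fold difference relative to the wild-type parental line. Rosuvastatin/pravastatin served as positive control and midazolam as negative control in each assay.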

OATP1B1 = molecular target: T2, OATP1B1 (Homo sapiens, UniProt Q9Y6L6); experiment: Drug uptake by human hepatic OATP1B1 transporter expressed in HEK293 cells at 10 uM relative to wild type HEK293 cells; format: ADME, cell-based; details: HEK293 cells expressing OATP1B1, read-out: FC; how it was run: as §1
T2 sequence (Q9Y6L6 whole entry): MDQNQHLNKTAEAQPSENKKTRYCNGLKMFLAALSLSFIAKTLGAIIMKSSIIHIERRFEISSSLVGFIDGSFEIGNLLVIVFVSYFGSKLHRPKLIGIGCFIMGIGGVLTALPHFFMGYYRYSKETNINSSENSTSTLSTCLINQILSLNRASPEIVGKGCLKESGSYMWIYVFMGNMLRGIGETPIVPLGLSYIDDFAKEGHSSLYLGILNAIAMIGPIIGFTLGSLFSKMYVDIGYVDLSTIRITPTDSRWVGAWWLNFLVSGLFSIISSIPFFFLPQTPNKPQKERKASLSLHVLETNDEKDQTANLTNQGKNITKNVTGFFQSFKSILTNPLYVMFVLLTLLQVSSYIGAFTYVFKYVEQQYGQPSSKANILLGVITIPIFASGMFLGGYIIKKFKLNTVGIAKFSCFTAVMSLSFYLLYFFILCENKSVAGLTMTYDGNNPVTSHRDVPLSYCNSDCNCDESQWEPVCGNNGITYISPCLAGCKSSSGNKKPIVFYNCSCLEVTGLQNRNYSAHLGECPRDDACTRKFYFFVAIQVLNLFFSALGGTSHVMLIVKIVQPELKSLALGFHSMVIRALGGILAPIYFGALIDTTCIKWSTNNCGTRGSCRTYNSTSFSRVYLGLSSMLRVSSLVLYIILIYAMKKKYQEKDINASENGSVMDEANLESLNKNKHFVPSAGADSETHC

[1] = Lipophilicity, log D of the compound at pH 7.4 by shake flask method; format: physicochemical; details: buffer
How it was run: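 Log D at pH 7.4 by shake flask.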

Hepatocyte = experiment: Drug uptake in sandwich-cultured rat hepatocytes assessed per mg of protein at 1 uM in presence of rifamycin SV; format: ADME, cell-based
How it was run: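 Rat or human hepatocytes were cultured in sandwich configuration with a Matrigel overlay and compound uptake was measured. Active uptake was assessed by inhibition with the pan-OATP inhibitor rifamycin SV. Rosuvastatin/pravastatin served as positive control and midazolam as negative control.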

OATP1B3 = molecular target: T3, OATP1B3 (Homo sapiens, UniProt Q9NPD5); experiment: Drug uptake by human hepatic OATP1B3 transporter expressed in HEK293 cells at 10 uM relative to wild-type HEK293 cells; format: ADME, cell-based; details: HEK293 cells expressing OATP1B3, read-out: FC; how it was run: as §1
T3 sequence (Q9NPD5 whole entry): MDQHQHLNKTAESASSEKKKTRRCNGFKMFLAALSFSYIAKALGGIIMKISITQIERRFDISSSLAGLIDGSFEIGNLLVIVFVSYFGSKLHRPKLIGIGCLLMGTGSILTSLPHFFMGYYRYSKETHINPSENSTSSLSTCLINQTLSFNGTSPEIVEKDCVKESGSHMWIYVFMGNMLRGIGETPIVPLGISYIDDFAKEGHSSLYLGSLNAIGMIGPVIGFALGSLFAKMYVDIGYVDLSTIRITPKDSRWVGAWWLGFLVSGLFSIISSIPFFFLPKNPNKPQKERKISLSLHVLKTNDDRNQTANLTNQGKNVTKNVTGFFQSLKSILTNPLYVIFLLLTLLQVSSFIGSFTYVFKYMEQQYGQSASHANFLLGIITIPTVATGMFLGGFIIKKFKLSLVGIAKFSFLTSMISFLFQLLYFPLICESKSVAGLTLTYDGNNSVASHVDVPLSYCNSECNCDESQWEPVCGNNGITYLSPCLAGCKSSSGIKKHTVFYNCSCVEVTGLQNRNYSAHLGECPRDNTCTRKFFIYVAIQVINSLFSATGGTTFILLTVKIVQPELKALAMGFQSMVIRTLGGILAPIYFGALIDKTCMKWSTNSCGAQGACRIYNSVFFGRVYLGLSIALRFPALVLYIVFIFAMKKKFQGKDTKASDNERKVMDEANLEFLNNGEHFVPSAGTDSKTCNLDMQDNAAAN

[2] = Fraction unbound in rat plasma at 0.5 ug/ml; format: ADME, cell-free
How it was run: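 Unbound fraction in rat, dog or human plasma, measured at a drug concentration of 0.5 μg/mL.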

`O=C([O-])C[C@H](O)C[C@H](O)CCn1c(-c2ccc(F)cc2)nc(C(=O)NCc2cccc(F)c2)c1C1CC1.[Na+]` showed an inhibition in vivo at 10 mg/kg (Syrian golden hamster) of -68%, an uptake ratio at 1 µM (OATP1A1) of 5.8 and an uptake ratio at 10 µM (OATP1B1) of 84.9. It also gave a logD [1] of 0.51, a Drug uptake (Hepatocyte) of 100% and an uptake ratio at 10 µM (OATP1B3) of 36.4. It also gave a fraction unbound at 0.5 ug/ml [2] of 0.15.

For `Cc1ccc(CNC(=O)c2nn(-c3ccc(F)cc3)c(CC[C@@H](O)C[C@@H](O)CC(=O)O)c2C(C)C)cc1`, the inhibition in vivo at 10 mg/kg (Syrian golden hamster) was -74%, the uptake ratio at 1 µM (OATP1A1) was 3.6 and the uptake ratio at 10 µM (OATP1B1) was 18.4. The logD [1] was 0.24, the Drug uptake (Hepatocyte) was 98% and the uptake ratio at 10 µM (OATP1B3) was 5. For the same compound, the fraction unbound at 0.5 ug/ml [2] was 0.016.

In the case of `Cc1ncc2n1-c1ccc(Cl)cc1C(c1ccccc1F)=NC2` [MIDAZOLAM], the uptake ratio at 1 µM (OATP1A1) is reported as 1.6, the uptake ratio at 10 µM (OATP1B1) is reported as 0.9 and the uptake ratio at 10 µM (OATP1B3) is reported as 1.1.

With `CC[C@H](C)C(=O)O[C@H]1C[C@H](O)C=C2C=C[C@H](C)[C@H](CC[C@@H](O)C[C@@H](O)CC(=O)O)[C@H]21` [PRAVASTATIN] the uptake ratio at 1 µM (OATP1A1) was 2.4, the uptake ratio at 10 µM (OATP1B1) was 223 and the uptake ratio at 10 µM (OATP1B3) was 32.8.

With `CC(C)c1nc(N(C)S(C)(=O)=O)nc(-c2ccc(F)cc2)c1/C=C/[C@@H](O)C[C@@H](O)CC(=O)O` [ROSUVASTATIN] the inhibition in vivo at 10 mg/kg (Syrian golden hamster) was -76%, the uptake ratio at 1 µM (OATP1A1) was 8.2 and the uptake ratio at 10 µM (OATP1B1) was 69.6. For the same compound, the logD [1] was 1.01, the Drug uptake (Hepatocyte) was 97% and the uptake ratio at 10 µM (OATP1B3) was 11.1. It also gave a fraction unbound at 0.5 ug/ml [2] of 0.06.

Reference: ChEMBL document CHEMBL1781963, “Discovery of novel hepatoselective HMG-CoA reductase inhibitors for treating hypercholesterolemia: a bench-to-bedside case study on tissue selective drug distribution” (Bioorg Med Chem Lett, 2011)
